Source: ChEMBL document CHEMBL1153348, “Semi-synthetic analogs of pinitol as potential inhibitors of TNF-alpha cytokine expression in human neutrophils” (2009)
Calls of active or inactive are those of the source. No cut-off for these calls is given here.

Tested on: not listed separately
Assay: Antiinflammatory activity in human neutrophils assessed as inhibition of LPS-induced intracellular TNFalpha expression at 1 ug/mL after 3 hrs by flow cytometry
Assay type: functional, Neutrophil
Set-up: scale not given: the % may be the effect or the level left
Summary of the method: (§1)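 Neutrophils were isolated from human blood: spun at 250g for 20 min, and the platelet-rich layer was discarded. The lower layer was spun at 1800g, and the buffy coat was layered on histopaque and spun at 700g. RBCs were lysed and the cells washed with PBS. Cells were given LPS plus compound for 3 h in a CO2 incubator, permeabilised, stained 30 min in the dark with conjugated anti-TNF-α mAb, and read by flow cytometry.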

Structure (SMILES) | Activity
CO[C@@H]1[C@@H](O)[C@@H](O)[C@H](O)[C@H](O)[C@H]1OC(C)=O | 2.28%
CO[C@@H]1[C@@H](OC(C)=O)[C@@H](OC(C)=O)[C@H](OC(C)=O)[C@H](OC(C)=O)[C@H]1OC(C)=O | 33.46%
CCCC(=O)O[C@H]1[C@H](OC)[C@H]2OC(C)(C)O[C@H]2[C@@H]2OC(C)(C)O[C@H]12 | 39.54%
CO[C@H]1[C@H](OC)[C@H]2OC(C)(C)O[C@H]2[C@@H]2OC(C)(C)O[C@H]12 | 33.33%
CO[C@H]1[C@H](OC(C)=O)[C@@H](OC(C)=O)[C@@H](OC(C)=O)[C@H](O)[C@@H]1OC(C)=O | 1.14%
CCO[C@H]1[C@H](OC)[C@H]2OC(C)(C)O[C@H]2[C@@H]2OC(C)(C)O[C@H]12 | 38.4%
C=CCO[C@H]1[C@H](OC)[C@H]2OC(C)(C)O[C@H]2[C@@H]2OC(C)(C)O[C@H]12 | 34.98%
CO[C@H]1[C@H](O)[C@H]2OC(C)(C)O[C@H]2[C@@H]2OC(C)(C)O[C@@H]21 | 13.09%
CO[C@H]1[C@H](Cl)[C@H]2OC(C)(C)O[C@H]2[C@@H]2OC(C)(C)O[C@@H]21 | 37.64%
CO[C@H]1[C@H](O)[C@@H](O)[C@@H](O)[C@H](O)[C@@H]1O [METHYLINOSITOL] | 30.03%
CCC(=O)O[C@H]1[C@H](OC)[C@H]2OC(C)(C)O[C@H]2[C@@H]2OC(C)(C)O[C@H]12 | 32.14%
CO[C@@H]1[C@@H](OC(=O)c2ccccc2)[C@@H](OC(=O)c2ccccc2)[C@H](OC(=O)c2ccccc2)[C@H](OC(=O)c2ccccc2)[C@H]1OC(=O)c1ccccc1 | 51.71%
CO[C@H]1C(=O)[C@H]2OC(C)(C)O[C@H]2[C@@H]2OC(C)(C)O[C@@H]21 | 50.57%
CCO[C@@H]1[C@@H](O)[C@@H](O)[C@H](O)[C@H](O)[C@H]1OC | 36.5%
CO[C@@H]1[C@@H](OC(C)=O)[C@@H](OC(C)=O)[C@H](O)[C@H](OC(C)=O)[C@H]1OC(C)=O | 33.46%
CO[C@H]1[C@H](OC(C)=O)[C@H]2OC(C)(C)O[C@H]2[C@@H]2OC(C)(C)O[C@H]12 | 42.58%
CO[C@@H]1[C@@H](O)[C@@H](O)[C@H](O)[C@H](O)[C@H]1OC | 39.16%
CCC(=O)O[C@@H]1[C@@H](O)[C@@H](O)[C@H](O)[C@H](O)[C@H]1OC | 20.91%
C=CCO[C@@H]1[C@@H](O)[C@@H](O)[C@H](O)[C@H](O)[C@H]1OC | 29.65%
CO[C@H]1[C@H](OC(=O)C(C)C)[C@H]2OC(C)(C)O[C@H]2[C@@H]2OC(C)(C)O[C@H]12 | 20.65%
CCCC(=O)O[C@@H]1[C@@H](O)[C@@H](O)[C@H](O)[C@H](O)[C@H]1OC | 8.36%
CCC(=O)O[C@H]1[C@H](OC(=O)CC)[C@H](OC(=O)CC)[C@@H](OC)[C@H](OC(=O)CC)[C@H]1OC(=O)CC | 30.79%
CO[C@@H]1[C@@H](O)[C@@H](O)[C@H](O)[C@H](O)[C@H]1OC(=O)C(C)C | 17.85%
CCCC(=O)O[C@H]1[C@H](OC(=O)CCC)[C@H](OC(=O)CCC)[C@@H](OC)[C@H](OC(=O)CCC)[C@H]1OC(=O)CCC | 52.47%

Tested on: not listed separately
Assay: Antiinflammatory activity in human neutrophils assessed as inhibition of LPS-induced intracellular TNFalpha expression at 10 ug/mL after 3 hrs by flow cytometry
Assay type: functional, Neutrophil
Set-up: scale not given: the % may be the effect or the level left
Summary of the method: as §1

Structure (SMILES) | Activity
COc1ccc(C2CNC(=O)C2)cc1OC1CCCC1 (stereo not drawn) [ROLIPRAM] | 52.85%

Tested on: Neutrophil (Homo sapiens)
Assay: Antiinflammatory activity in human neutrophils assessed as inhibition of LPS-induced intracellular TNFalpha expression

Structure (SMILES) | Activity
CO[C@@H]1[C@@H](OC(=O)c2ccccc2)[C@@H](OC(=O)c2ccccc2)[C@H](OC(=O)c2ccccc2)[C@H](OC(=O)c2ccccc2)[C@H]1OC(=O)c1ccccc1 | Active
CO[C@H]1C(=O)[C@H]2OC(C)(C)O[C@H]2[C@@H]2OC(C)(C)O[C@@H]21 | Active
CCCC(=O)O[C@H]1[C@H](OC(=O)CCC)[C@H](OC(=O)CCC)[C@@H](OC)[C@H](OC(=O)CCC)[C@H]1OC(=O)CCC | Active
